# Most compounds without a hit are left out; they make up all but 3.7% or so of the library.
# Mdm2-MdmX inh – inhibitors of human Mdm2/MdmX interaction | SaOS-2 split-luciferase Mdm2/MdmX complementation, luminescence | inhibition, % at 8 µM | hit rate 3% among 330,000 | AID 485346;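 active means inhibition of at least 50% at 8 µM in the primary screen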
# CHOP UPR activ – apoptotic UPR (CHOP) activation; CHO-CHOP luciferase reporter, luminescence; percent of tunicamycin response over DMSO baseline; activation, % at 10 µM; hit rate 0.34% among 330,000; AID 449763;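 active means at 10 µM dose, activation of 40% or more, normalized to positive control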
#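 System: CHO-CHOP luciferase reporter cell line; amount: 500 cells/well; buffer or medium: F12 medium containing 10% fetal bovine serum; incubation: 6 h compound exposure at 37 °C after overnight seeding; measured by: luciferase luminescence after 10 min with Steady-Glo reagent; evaluation: % reporter activation, DMSO baseline versus tunicamycin full activation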
# B2AR ag – activates human beta-2 adrenergic receptor causing internalization | P07550 | Am2.2-beta2AR cells, FAP receptor internalization, flow cytometry | response, % (no concentration beside the values) | hit rate 0.43% among 340,000 | AID 504454;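 active means response above a set limit, near 3 SD of response in nonfluorescent compounds, cut at about 42% in these data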
# Mdm2 ligase inh – Mdm2 E3 ligase (human) inhibition. cell-based MDM2 ubiquitination luciferase reporter, 2 h; 0 = plate control, 100 = twice control, blank-subtracted. signal enhancement, % at 5 µM. hit rate 0.11% among 210,000. AID 1230;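 active means signal enhancement of 30% or more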;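 further: luminescence tracks abundance of the self-degrading MDM2-luciferase fusion protein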
#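 Material: Stable MDM2–luciferase fusion reporter cells | Amount: 2000 cells seeded into each well | Dosing: One concentration, 5 µM, with 0.2% DMSO | Incubation: 4 h cell settling then 2 h compound exposure, 37 °C | Measured by: Luciferase luminescence | Read-out basis: % enhancement relative to plate controls after blank subtraction | Benchmarks: Control and blank well means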
# Dynein transport – dynein cargo transport inhibition | 3617.4 mouse cells, GR-EGFP nuclear translocation imaging; test concentration mostly 20 µM; stimulated with dexamethasone, 1 µM; active compounds read low | z-score, hits read low | hit rate 0.47% among 220,000 | AID 1381;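 active means plate z-score of nuclear minus cytoplasmic receptor signal below a set negative limit, without overly bright fluorescence or cell loss, cut at about -3.5 in these data, passing the limit was not always enough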;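 further: z-score of nuclear minus cytoplasmic ring GR-EGFP intensity difference per well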
#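 Buffer or medium: tet-free, stripped-serum medium; reagent: dexamethasone at 1.0 µM final, 30 min; incubation: 48 h induction, 1 h compound, 30 min dex at 37 °C; measured by: formaldehyde fixation, Hoechst nuclear stain, 10x automated fluorescence imaging; read-out: nuclear-to-cytoplasmic GR-EGFP distribution per well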
# UPR XBP1 act – activators of adaptive arm of unfolded protein response (XBP1). hit rate 0.33% among 330,000. activation, % at 20 µM. CHO-XBP1 luciferase reporter, IRE1-XBP1 UPR activation, luminescence; percent of tunicamycin response, DMSO as zero;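 active means versus positive control, 20 µM dose yields 30% or more activation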
#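 Material: IRE1-XBP1 luciferase reporter CHO line / Quantity: one thousand reporter cells per well / Buffer or medium: F12 with 10% serum / Compound: 20 µM single concentration, DMSO 1% / Times: 6 h treatment, 37 °C / Detection: Steady-Glo luciferase glow luminescence, 10 min after reagent addition / Benchmarks: tunicamycin high, DMSO low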
# Beta2AR ag CP1 – activates human beta-2 adrenergic receptor; shares compounds with B2AR ag; Am2.2-beta2AR cells, FAP surface receptor, flow cytometry; active compounds read low; percent response (surface receptor), % at 10 µM; hit rate 25% among 1,100; AID 540358;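 active means surface receptor percent response at or below 58%, roughly 3 SD from nonfluorescent compounds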
# FAP fluor counter – counter-screen for beta-2AR agonists: fluorescence in Am2.2 cells | shares compounds with B2AR ag | FAP fluorogen flow cytometry, fluorescence counterscreen; active compounds read low | calls only at 10 µM | 1,100 tested, under 10 active;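 active means percent response below a set limit in fluorescence channel 1 and below 50% in channel 8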
# Hits are given with their value; . = inactive; / = no result given.
SMILES,Mdm2-MdmX inh,CHOP UPR activ,B2AR ag,Mdm2 ligase inh,Dynein transport,UPR XBP1 act,Beta2AR ag CP1,FAP fluor counter
CCOc1ncccc1C(=O)Nc1ccc(-c2ccc3nnc(C)n3n2)cc1,.,.,44,.,.,.,.,.
CCOC(=O)C1CCN(S(=O)(=O)c2ccc3c(c2)N(C(C)=O)CC(C)S3)CC1 (stereo unspecified),.,.,50,/,/,.,.,.
Cc1ccc([N+](=O)[O-])cc1N=Nc1c(-c2ccc([N+](=O)[O-])cc2)[nH]n(C(N)=S)c1=O,/,/,.,.,.,/,.,.
CCN1CCc2nc3ccccc3c(C(=O)Nc3ccc(NC(C)=O)cc3)c2C1,.,.,.,.,.,.,/,/
COc1ccc(CN(C)C(=O)Cn2cc(C)c(=O)[nH]c2=O)cc1OC,/,/,.,/,/,/,/,/
CCCC1OC(c2ccco2)OCC1CC (stereo unspecified),/,/,.,/,/,/,/,/
CSc1ccc(C(=O)C2CCCN(Cc3cccn3-c3cccnc3)C2)cc1 (stereo unspecified),.,.,70,.,.,.,19,.
CCc1ccc(CN2CCC(Oc3ccc(C(=O)N4CCCCC4)cc3)CC2)cc1,.,.,67,/,/,.,40,.
O=C(NC12CC3CC(CC(C3)C1)C2)c1cccnc1Cl,.,.,.,/,/,.,/,/
Cc1ccc(S(=O)(=O)NC(C)(C)CN2CCC(Cc3ccccc3)CC2)cc1,.,.,50,.,.,.,.,.
COc1ccc(N(C(=O)c2ccco2)C(C(=O)NC2CCCCC2)c2cccs2)cc1OC (stereo unspecified),.,.,.,.,.,.,/,/
CCCCC(=O)Nc1ccc(C(=O)N2CCCC(C(=O)OCC)C2)cc1 (stereo unspecified),.,.,61,.,.,.,41,.
CCOc1ccc(CCNC(=O)c2cc(-c3ccccc3)c(N3CCOCC3)s2)cc1OCC,.,.,.,/,/,.,/,/
O=S(=O)(Nc1ccon1)c1ccc(F)c(F)c1,.,.,.,/,/,.,/,/
Cc1ccc(Cl)c(OCC(=O)NC2CCN(Cc3ccccc3)CC2)c1,.,.,.,/,/,.,/,/
CN(CC(=O)Nc1ccc(OC(F)(F)F)cc1)C(=O)Cc1cccs1,.,.,.,/,/,.,/,/
CN(C(=O)c1ccc(NC(=O)Cc2cccc(NC(=O)C3CCN(C(=O)C4CCCC4)CC3)c2)cc1)C1CC1,/,/,.,/,/,/,.,.
COCCN(Cc1nc(C2(c3ccc(C)cc3)CCCC2)no1)C(C)C,.,.,.,.,.,.,/,/
CS(=O)(=O)c1cccc(C(=O)N(CCc2ccccc2)Cc2cccs2)c1,.,.,.,/,/,.,/,/
CC(C)c1nc(SCC(=O)Nc2ccc3c(c2)OCO3)n[nH]1,.,.,.,.,.,.,/,/
COc1cc(-c2cccs2)cc(=O)c2c(C)oc(C)c12,.,.,.,.,.,.,.,.
COc1ccc(CCNCC(O)COc2ccc(OC)cc2C(C)(C)C)cc1 (stereo unspecified),.,.,45,/,/,.,.,.
COc1ccc(-n2nc3c(N4CCC(C(=O)NCc5ccco5)CC4)nnc(C)c3c2C)cc1,.,.,.,/,/,.,.,.
CC[C@]12c3[nH]c4cc(-c5ccco5)ccc4c3CCN1C(=O)[C@@H](CC(=O)NC/C=C(\C)CCC=C(C)C)C[C@@H]2C(=O)N1CCN(C(=O)C2CC2)CC1,.,.,.,/,/,.,/,/
O=C(O)C1CCc2nc(NCc3ccccc3)nc(NCc3ccccc3)c2C1 (stereo unspecified),/,/,.,/,/,/,/,/
SMILES,Mdm2-MdmX inh,CHOP UPR activ,B2AR ag,Mdm2 ligase inh,Dynein transport,UPR XBP1 act,Beta2AR ag CP1,FAP fluor counter
Cc1ccc(S(=O)(=O)CCc2nnc(N)s2)cc1C,.,.,.,.,.,.,/,/
CC(OC(=O)c1nn(C)c(=O)c2ccccc12)C(=O)Nc1ccc(S(N)(=O)=O)cc1 (stereo unspecified),.,.,.,/,/,.,/,/
BrC(=C\c1ccccc1)/C=N/Nc1ccc2nncn2n1,.,.,.,.,.,.,/,/
O=C(Nc1ccc(NS(=O)(=O)c2ccccc2)cc1)c1ccccc1Cl,.,.,.,/,/,.,/,/
COc1ccc([C@H](C)NC[C@H](O)c2ccc(O)c(NC=O)c2)cc1,.,.,.,.,.,.,12,.
CCc1c(C(C)=O)oc2ccc3c(C)cc(=O)oc3c12,.,.,.,/,.,.,/,/
O=C(Nc1ccc(NC(=O)c2ccccc2F)cc1)c1cccs1,.,.,.,/,/,.,.,.
O=C(CCCCCNc1nc(=S)[nH]c2ccccc12)NCCc1ccc(Cl)cc1,.,.,55,.,.,.,.,.
O=C(c1ccc(OC2CCN(Cc3ccc(F)cc3)CC2)cc1)N1CCCC1,.,.,43,/,/,.,46,.
Cc1ccc(C(=O)OCC(=O)c2ccc(S(=O)(=O)N3CCCCC3)cc2)o1,.,.,.,/,/,.,/,/
Cc1ccc2nc(-c3ccccc3)nn2c1,/,/,.,/,/,/,/,/
Cn1c(CNc2nc(-c3ccccc3)cs2)nnc1SCC(=O)N1CCc2ccccc21,.,.,46,/,.,.,.,.
COc1ccc(CN2CCC(Oc3ccc(C(=O)N4CCCC4)cc3)CC2)c(F)c1,.,.,.,/,/,.,.,.
Oc1ccc(NCc2ccccc2OCc2ccccc2)cc1,.,.,.,.,.,.,.,.
Cn1c(COc2ccccc2O)[n+](C)c2ccccc21,.,.,.,/,/,.,/,/
FC(F)(F)c1cccc(Cn2c3[n+](c4ccc(C(F)(F)F)cc42)CCCCC3)c1,.,.,.,.,.,.,/,/
CC[C@H](C)[C@H]1CNC(=O)C(=O)N1CC1CCN(CCc2ccccc2)CC1,/,/,.,/,/,/,/,/
COc1cccc(CNCCO)c1OCc1ccccc1Cl,.,.,.,.,.,.,/,/
CN(C(=O)c1ccc(NC(=O)Cc2cccc(NC(=O)C3CCN(C(=O)C4CC4)CC3)c2)cc1)C1CCCC1,.,.,.,/,/,.,.,.
CCCCSc1nc2sc3c(c2c(=O)[nH]1)CC(C)(CC)OC3 (stereo unspecified),.,.,.,/,/,.,/,/
CN(C(=O)c1cccc(C#CC(C)(C)O)c1)C1CCCN(Cc2ccccc2F)C1 (stereo unspecified),.,.,.,/,/,.,/,/
O=C(Cc1csc(Nc2nc(=S)[nH]c3ccccc23)n1)N1CCN(c2cccc(Cl)c2)CC1,.,.,.,.,.,.,/,/
CSc1ncccc1C(=O)N1CCN(S(=O)(=O)c2cc(C)ccc2C)CC1,.,.,.,/,/,.,/,/
CCCCC(=O)NC(c1ccccc1Cl)c1c(O)ccc2ccccc12 (stereo unspecified),.,.,.,.,.,.,/,/
